PRMT1 FP inh: blocks human protein arginine methyltransferase 1. Q99873. recombinant PRMT1, activity-based probe fluorescence polarization. 370,000 tested, 1.3% active. inhibition, % at 2.79 µM;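 active means inhibition above about 21% made by adding two undisclosed values, limit read from the data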
SIAE inh: human SIAE inhibition, primary screen; SIAE FP-Rh probe binding, fluorescence polarization; Q9HAT2; inhibition, % at 9.66 µM; 370,000 tested, 0.69% active;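 active means inhibition above a cutoff: mean of compounds within the control limits plus 3 SD of those, cut at about 17% in these data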;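 further: 0% = plate median of compound wells and 100% = probe without SIAE protein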
TCR CD3 inh: human TCR-CD3 binding inhibition | inhibition, % at 9.4 µM | TAMRA-labeled TCR probe fluorescence, biochemical | AID 651800 | 360,000 tested, 0.37% active; in the data active means inhibition above about 19%;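 further: recombinant mutant TCR 2C K166C tagged with TAMRA read by polarization; 0% = receptor in buffer alone and 100% = receptor with positive control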
HTRA1 inh: HTRA1 (human) protease inhibition. 340,000 tested, 0.5% active. recombinant HTRA1, FP-rhodamine activity-based probe, fluorescence polarization. inhibition, % at 5.96 µM; in the data active means inhibition above about 36%;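 further: 0% = enzyme with DMSO and 100% = wells lacking enzyme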
mABHD4 FP: inhibitors of mouse ABHD4 | purified mABHD4, FP-Rh probe fluorescence polarization | 370,000 tested, 0.54% active | inhibition, % at 8.92 µM;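 active means inhibition exceeding the mean over every tested compound plus 3 SD, cut at about 30% in these data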;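 further: 0% = plate median of compound wells and 100% = S159A mutant with DMSO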
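Test system: mABHD4 protein; Read-out basis: % inhibition; Incubation: 45 min + 60 min at 25 °C; Repeats: single replicate; Technique: fluorescence polarization with parallel and perpendicular emission, 525/598 nm; Compound: 8.92 µM, single dose; Benchmarks: full inhibition S159A mutant plus DMSO, zero as sample-well median.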
PAD4 FP inh: inhibitors of human PAD4. recombinant PAD4, RCA probe fluorescence polarization. 330,000 tested, 0.41% active. inhibition, % at 6.36 µM. Q9UM07;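 active means percent inhibition above a cutoff equal to the mean of all tested compounds plus 3 SD, cut at about 15% in these data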;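 further: 0% = PAD4 with RCA probe and DMSO and 100% = probe without PAD4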
Target sequence (Q9UM07 whole entry, looked up): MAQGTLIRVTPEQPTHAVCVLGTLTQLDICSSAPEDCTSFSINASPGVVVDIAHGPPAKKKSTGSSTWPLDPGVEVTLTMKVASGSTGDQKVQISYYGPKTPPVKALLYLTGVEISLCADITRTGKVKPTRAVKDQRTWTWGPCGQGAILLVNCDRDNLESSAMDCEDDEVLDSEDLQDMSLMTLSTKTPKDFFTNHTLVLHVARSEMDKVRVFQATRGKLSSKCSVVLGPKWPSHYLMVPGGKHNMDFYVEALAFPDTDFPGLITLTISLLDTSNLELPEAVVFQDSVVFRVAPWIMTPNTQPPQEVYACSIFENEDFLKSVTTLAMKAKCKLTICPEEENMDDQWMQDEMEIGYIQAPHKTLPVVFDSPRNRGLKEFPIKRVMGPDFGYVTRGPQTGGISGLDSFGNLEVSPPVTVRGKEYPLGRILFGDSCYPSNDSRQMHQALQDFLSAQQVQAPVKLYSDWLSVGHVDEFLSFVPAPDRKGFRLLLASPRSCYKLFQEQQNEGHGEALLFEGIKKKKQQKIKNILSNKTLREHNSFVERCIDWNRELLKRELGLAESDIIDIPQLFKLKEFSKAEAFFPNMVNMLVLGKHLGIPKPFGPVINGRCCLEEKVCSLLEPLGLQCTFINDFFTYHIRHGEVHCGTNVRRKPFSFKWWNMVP
PRMT1 inh conf: PRMT1 (human) inhibition, FP confirmation | shares compounds with PRMT1 FP inh | recombinant His-PRMT1, activity-based probe fluorescence polarization | inhibition, % at 2.79 µM | 3,300 tested, 42% active;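 active means mean inhibition across replicates above the hit cutoff derived for the earlier primary screen, cut at about 22% in these data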
An asterisk follows results filed as active; x = not tested or not shown. Compounds with a hit are over-represented: about 2.9% of the library has one in this group of screens.

SMILES	PRMT1 FP inh	SIAE inh	TCR CD3 inh	HTRA1 inh	mABHD4 FP	PAD4 FP inh	PRMT1 inh conf
COC(=O)C1CN(Cc2ccc(C)cc2)CCS(=O)(=O)N1Cc1cn(Cc2ccc(Cl)cc2)nn1 (stereo not given)	-4	-2	x	x	0	x	x
Cc1ccc(NC(=O)CSC2=NCCN2)cc1	32*	0	-10	5	6	1	12
Cc1ccc(-c2cc(C(=O)Nc3cccc(S(=O)(=O)N(C)C)c3)c3ccccc3n2)o1	50*	-26	-1	-43	-12	-6	56*
CCOc1ccc(OCCC(=O)Nc2ccc(N3CCOCC3)cc2N2CCOCC2)cc1	3	3	2	6	-1	x	x
CC(C)(C)c1cc(C(=S)N2CCN(CCO)CC2)cc(C(C)(C)C)c1O	27*	4	-10	4	1	0	19
CCOc1ccccc1NC(=O)CSc1c(C)n[nH]c1C	25*	1	-7	-1	0	4	21
Cc1ccc(NC(=O)c2ccccc2)cc1	2	-1	0	1	3	1	x
CCOC(=O)C1=C(N)Oc2ccc3ccccc3c2C1c1cccnc1 (stereo not given)	-1	-4	-2	-22	-9	-2	x
Cc1cccc(NC(=S)NC(=O)/C=C/c2ccco2)c1	35*	5	2	-7	16	-10	11
COc1ccccc1CCn1cnc(-c2ccc(Br)cc2)c1CC(C)C	6	-1	6	x	-1	x	x
CCC(C)c1c(O)nc(SCC(=O)c2ccccc2)[nH]c1=O (stereo not given)	52*	5	-1	4	-3	3	52*
Cc1ccc(-c2cc(-c3ccccc3)c(C#N)c(N)n2)o1	30*	6	-2	29	19	-12	66*
Cc1ccsc1C(=O)NNC(=O)c1ccncc1	31*	-1	6	2	3	x	1
Oc1c(N=Nc2ccc(F)cc2)ccc2ccccc12	1	6	-9	6	12	-6	x
Cc1ccc(N2C(=O)C3C4C=CC(CNC(=S)N5CCN(c6ccccc6)CC5)(O4)C3C2=O)cc1 (stereo not given)	43*	2	-4	-3	-5	1	44*
CCOC(=O)Cc1csc(NC(=O)c2cc(=O)c3ccccc3o2)n1	5	4	1	-14	3	1	x
C=CCOC(=O)c1[nH]c2c(c1C)C(=O)CC(c1ccco1)C2 (stereo not given)	x	x	x	x	x	-3	x
COc1cc(N=c2ssnc2Cl)cc(OC)c1OC	97*	11	-4	4	-5	-1	90*
Cc1cccc(NC(=S)NCC23C=CC(O2)C2C(=O)N(c4ccc(Cl)cc4)C(=O)C23)c1 (stereo not given)	78*	-3	-5	-39	-2	-1	31*
COc1ccc(N2CC(C(=O)Nc3ccc([N+](=O)[O-])cc3Br)CC2=O)cc1 (stereo not given)	0	6	7	-6	5	0	x
CCC(=O)NNc1nc2c(F)cccc2s1	49*	4	0	3	6	-3	0
CC(=O)Nc1sc2c(c1-c1nc3ccccc3s1)CCCNC2	2	5	x	x	4	x	x
O=C(OCc1cn(Cc2ccc(Cl)cc2)nn1)N1CCOCC1	-2	-3	x	x	-2	x	x
CCCCCCOC(=O)C[N+](C)(C)CCOC1CC2CCC1(C)C2(C)C (stereo not given)	3	-5	-5	-1	4	1	x
C[C@H]1CN([C@@H](C)CO)C(=O)c2cccc(NC(=O)c3ccncc3)c2O[C@H]1CN(C)C(=O)Nc1ccccc1	1	1	-4	-1	10	1	x
SMILES	PRMT1 FP inh	SIAE inh	TCR CD3 inh	HTRA1 inh	mABHD4 FP	PAD4 FP inh	PRMT1 inh conf
c1ccc(-c2cc3c(N4CCCC4)ncnc3s2)cc1	40*	-16	3	-7	11	-3	0
NC(=O)c1snnc1-c1ccccc1	-2	4	2	1	-6	-2	x
Cc1ccc(C2=NC3(CCCC3)N=C2SCC(=O)Nc2ccc3c(c2)OCCO3)cc1	55*	-2	-7	-16	-5	2	47*
Cn1cc(P(=O)(N2CCOCC2)N2CCOCC2)cc1P(=S)(N1CCOCC1)N1CCOCC1	30*	8	7	-3	0	0	40*
Cc1ccc(/C=C/C(=O)NCC2COc3ccccc3O2)o1 (stereo not given)	34*	-15	-2	-9	-3	-1	30*
COc1ccc(NC(=O)CSC2CC(=O)N(c3ccc4c(c3)OCCO4)C2=O)cc1 (stereo not given)	36*	-2	2	-10	-5	-1	23*
Cc1cc(C)c(C(=O)COc2cccnc2[N+](=O)[O-])cc1C	38*	12	0	-1	11	-10	51*
CN(C)CCC(=O)C(Cc1ccccc1)c1ccccc1 (stereo not given)	42*	-4	-9	-12	-3	-2	32*
O=C(Cc1c[nH]c2ccccc12)Nc1ccc(Nc2cccnc2)c(Br)c1	-3	8	1	x	11	x	x
CCOC(=O)c1c(N2C(=O)CC(Sc3ccccc3C(=O)O)C2=O)sc2c1CCCC2 (stereo not given)	53*	0	0	-17	11	6	52*
CC(C)CCNC(=O)C1CCN(c2cncnc2)CC1	2	4	x	x	-1	x	x
O=C1c2cccc3c(N4CCCCC4)ccc(c23)C(=O)N1CCO	40*	-11	4	-13	-2	-9	13
COC(=O)[C@]12C[C@H](CC(=O)N3CCCCC3)C(=O)N(Cc3ccc(Cl)cc3Cl)C1=C[C@H](C(C)C)O[C@@H]2C1CC1	-7	-3	x	x	-2	x	x
CCC(=O)N(C)/C=C1\Sc2ccccc2C1=O	56*	-14	-11	-5	-3	-1	45*
CC1(C)CC(=O)C=C(NNC(=O)c2ccccc2)C1	1	14	3	1	7	1	x
NC(=O)C[n+]1cccc2ccccc21	55*	6	9	4	-7	0	10
Cc1ccc(C(=O)N(C)[C@H]2C[C@H]3c4[nH]c5c(-c6cccc(C)c6)cccc5c4CCN3C[C@H]2[C@H](C)O)cc1	-3	2	x	x	6	x	x
CC(C)(C)C(=O)OC12CCCN(C1)/C(=C/c1cccc(Cl)c1)C2 (stereo not given)	-5	-4	x	x	0	x	x
CCOC(=O)c1cccc(NC(=O)CN(C)S(=O)(=O)c2cc(OC)ccc2OC)c1	0	-1	x	x	-3	x	x
CC(C)n1c(=O)[nH][nH]c1=S	70*	9	-8	x	6	1	91*
O=C1C=CC(=O)N1	78*	-11	5	0	-16	-2	87*
CC(=O)c1sc(N/N=C/c2cccc(O)c2)nc1C	-3	1	0	0	8	2	x
COc1cc(=O)oc(C=O)c1C	-2	-5	4	x	2	x	x
